# Bioassay records from PubChem BioAssay.
# The list is not random: actives were taken first. Their share in the collection is about 1.8%.
# CXCR6 inh – CXCR6 (human) receptor inhibition; inhibition, % at 20 µM; O00574; CHO-K1 PathHunter CXCR6 beta-arrestin, luminescence; 0.36% of 360,000 active; in the data active = inhibition above about 34%, passing the limit was not always enough;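 also: antagonist mode with CXCL16 agonist at 10 nM final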
# Beta2AR agonist – activates human beta-2 adrenergic receptor causing internalization | P07550 | response, % (concentration not given with the values) | Am2.2-beta2AR cells, FAP receptor internalization, flow cytometry | 0.43% of 340,000 active;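 active = response above a set limit, near 3 SD of response in nonfluorescent compounds, cut at about 42% in these data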
# Target sequence (P07550 whole entry, looked up): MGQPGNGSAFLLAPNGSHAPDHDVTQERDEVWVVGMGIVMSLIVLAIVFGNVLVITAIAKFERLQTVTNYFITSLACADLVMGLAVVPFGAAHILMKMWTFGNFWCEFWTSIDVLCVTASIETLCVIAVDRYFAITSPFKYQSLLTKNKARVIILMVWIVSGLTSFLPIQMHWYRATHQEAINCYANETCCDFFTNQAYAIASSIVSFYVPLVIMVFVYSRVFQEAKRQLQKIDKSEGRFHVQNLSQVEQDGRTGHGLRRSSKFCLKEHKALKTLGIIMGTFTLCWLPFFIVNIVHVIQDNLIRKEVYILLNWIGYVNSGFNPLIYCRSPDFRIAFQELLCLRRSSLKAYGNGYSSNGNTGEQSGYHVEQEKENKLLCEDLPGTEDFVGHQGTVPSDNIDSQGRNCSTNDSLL
# APJ ag – agonists of human APJ apelin receptor. P35414. CHO-K1 APJ PathHunter beta-arrestin, luminescence; 0% DMSO wells, 100% apelin. activation, % at 20 µM. 0.11% of 330,000 active. AID 2520;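 active = activation more than six SD over the plate average, tested at 20 µM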
#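 Assay system: CHO-K1 cells stably expressing ProLink-tagged human APJ and arrestin–beta-gal acceptor. Compound dosing: 20 µM single point, 1% DMSO. Times: 16-18 h seeding, 90 min dark compound exposure, 60 min detection. Detection: beta-gal luminescence. Evaluation: APJ–arrestin association signal. Controls: negative DMSO alone, positive Apelin-13 at 10 nM.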
# EBI2 block – EBI2 (human) antagonism; inhibition, % at 5 µM; AID 651636; 0.81% of 360,000 active; P32249; EBI2 beta-arrestin recruitment, luminescence, 7a,25-OHC stimulated; in the data active = inhibition above about 38%;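 also: enzyme fragment complementation signal reports receptor beta-arrestin coupling in cells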
# APJ antagonist – antagonists of human APJ apelin receptor. CHO-K1 APJ beta-arrestin complementation, luminescence. inhibition, % at 20 µM. 0.32% of 330,000 active;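 active = inhibition above about 40% at 20 µM, limit read from the data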;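 also: cells challenged with 10 nM apelin-13 agonist together with compound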
# CCR6 antag – CCR6 (human) receptor antagonism; P51684; inhibition, % at 20 µM; AID 493098; CHO-K1 CCR6 PathHunter beta-arrestin, luminescence, CCL20-stimulated; 0.49% of 340,000 active;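 active = compounds whose inhibition of the agonist-driven luminescence signal at 20 µM reaches about 50%, limit read from the data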;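 also: cells stimulated with CCL20 at 14 nM final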
# Hits are given with their value; - = inactive; . = no result shown.
SMILES,CXCR6 inh,Beta2AR agonist,APJ ag,EBI2 block,APJ antagonist,CCR6 antag
CCOc1cc2[nH]c(=S)n(CC3CCCO3)c(=O)c2cc1OCC (centres undefined),-,-,-,-,-,-
CC1=C(C(=O)OC2CCCC2)C(c2ccc(C)o2)C2=C(CC(c3cccs3)CC2=O)N1 (centres undefined),-,-,-,-,-,58
COc1ccc(Nc2c([N+](=O)[O-])ccc3c2=NC2(CCCCC2)N=3)cc1,-,-,-,61,-,-
COc1ccc(-n2nc(C(=O)c3cccs3)cc(-c3nc4ccccc4[nH]3)c2=N)cc1,-,-,-,53,-,-
Cc1ccc(C(=O)OCn2ncc(Cl)c(Cl)c2=O)cc1,-,62,-,-,-,-
Cc1ccc(-n2c(C)nnc2SCC(=O)N(C)c2c(N)n(Cc3ccccc3)c(=O)[nH]c2=O)cc1,-,-,-,-,-,-
O=C1c2cccc3cccc(c23)C(=O)N1CCN1CCN(C(=S)Nc2ccc(Cl)cc2)CC1,-,-,-,-,-,-
COc1ccccc1C(C)NC(=O)CCNC(=O)c1ccc(Cl)cc1 (centres undefined),-,-,-,-,-,-
COc1ccc2c(c1)c(=O)oc1c(C)c(OCc3cc(C(=O)O)oc3C)ccc12,-,-,-,-,-,56
O=c1c2ccccc2n(Cc2ccc(Cl)cc2)c(=O)n1Cc1ccco1,-,-,-,77,-,-
Brc1ccc(N/N=C(/N=Nc2nn[nH]n2)c2ccccc2)cc1,-,-,-,-,-,52
O=C1NC[C@@H](c2ccccc2)OC(=O)[C@@H](Cc2ccc(F)cc2)CC/C=C/C[C@@H]1CC(=O)N(CCO)Cc1ccccc1,56,-,.,-,.,-
CC(C)(C)c1ccc(CC(=O)N2CCC2(C)C(=O)NS(=O)(=O)c2ccccc2Cl)cc1 (centres undefined),-,.,.,-,.,.
O=S1(=O)C=C(Sc2nc3ccccc3s2)c2ccccc21,.,.,-,.,-,72
Cc1cc2oc(=O)cc(Cn3ncc(Cl)c(Cl)c3=O)c2cc1Cl,-,-,-,50,-,-
N#C/C(=C/c1ccc(N2CCCC2)c([N+](=O)[O-])c1)c1nc2ccccc2[nH]1,-,82,-,-,-,-
Cc1cccc2c1N(CCCOc1ccc(C(C)(C)C)cc1)C(=O)C2=O,-,-,-,-,-,51
Cn1c(SCC(=O)NCCc2ccccc2)nnc1C1CCCCC1,-,-,-,-,-,-
O=C(O)/C=C/c1ccc([N+](=O)[O-])o1,-,-,-,-,-,-
O=C(COC(=O)c1ccc2c(c1)C(=O)N(c1cccc3ncccc13)C2=O)c1ccc(Cl)cc1,-,63,-,-,-,-
O=C(Nc1ccc([N+](=O)[O-])cc1Cl)c1cc(Cl)ccc1O,-,-,-,-,-,-
COc1ccnc(CS(=O)c2nc3cc(OC(F)F)ccc3[nH]2)c1OC (centres undefined),.,.,-,.,-,.
COc1cc(C(=O)NC(=S)NC(C)C)cc(OC)c1OC,-,78,-,-,-,-
COc1cc(NC(=O)COc2cc3oc(=O)cc(C)c3cc2Cl)cc(OC)c1OC,-,46,-,-,-,-
Cc1[nH]c2ccccc2c1C(=O)C(=O)NCc1nnnn1-c1ccc(F)c(F)c1,-,.,.,-,.,.
SMILES,CXCR6 inh,Beta2AR agonist,APJ ag,EBI2 block,APJ antagonist,CCR6 antag
O=c1oc(Cl)c(Cl)c2ccccc12,-,62,-,-,-,-
COc1ccc(-c2cn3c(C)c(C(=O)Nc4ccncc4)sc3n2)cc1,-,-,-,-,-,-
O=C(NCc1ccc(F)cc1)c1ccc(S(=O)(=O)N2CCCCC2)cc1,-,-,-,-,-,-
CCOc1ccccc1NC(=O)CN(c1ccc(C)cc1)S(=O)(=O)c1c(C)noc1C,-,-,-,-,-,-
Clc1ccc2c(NNc3ccccc3Cl)ccnc2c1,-,-,-,-,-,-
CCCc1ccc(C(O)c2ncc(-c3ccccc3F)[nH]2)cc1 (centres undefined),-,.,.,-,.,.
C=C1C(=O)OC2CC1C(OC(C)=O)CC(C)=CCCC(C)=CCCC2(C)O (centres undefined),-,.,.,51,.,.
Cc1ccc2nc(Cl)c3nnnn3c2c1,-,87,-,-,-,-
O=C(NC(Nc1nc2ccc([N+](=O)[O-])cc2s1)(C(F)(F)F)C(F)(F)F)c1ccccc1Cl,-,-,-,-,-,56
CN(C)c1ccc(C(=O)c2ccc(O)cc2O)cc1,-,-,-,-,-,-
CC(OC(=O)c1ccc(Cl)nc1)C(=O)NC1CCCC1 (centres undefined),-,-,-,-,-,-
Cc1nc(Cl)c2c(n1)NC1=C(O2)C(=O)CCC1,-,-,-,-,-,-
O=C(NNC(=S)NC(=O)C12CC3CC(CC(C3)C1)C2)c1ccncc1,-,-,-,-,-,51
CC(C)c1nnc2n1N=C(c1ccc(Cl)cc1)CS2,-,-,-,-,-,-
O=C(O)CC1(CC(=O)Nc2ccccc2Br)CCCC1,-,-,-,-,-,-
CCC(C(=O)OCC(=O)Nc1cc(Cl)ccc1Cl)c1ccccc1 (centres undefined),-,-,-,-,42,-
O=C(N/N=C/c1ccc(O)cc1O)NC12CC3CC(CC(C3)C1)C2,-,44,-,-,-,-
Cc1[nH]n(-c2ccccc2)c(=O)c1/C=N/N1CCOCC1,-,-,-,-,-,-
O=C(O)CCCNC(=O)OCc1ccccc1,-,64,-,-,-,-
COc1ccc2c(CC(=O)N(C)CC3COc4ccccc4O3)coc2c1 (centres undefined),-,-,-,-,-,-
O=[N+]([O-])c1ccc2c(c1Nc1ccccc1)=NC1(CCCCC1)N=2,-,-,-,66,-,-
Cc1ccc(C(=O)/C=C/C(=O)c2ccc(C)cc2)cc1,92,-,-,-,-,100
CN(C)c1ccc(Cc2cc3c(O)ccc(O)c3cc(Cc3ccc(N(C)C)cc3)c2=O)cc1,34,-,.,-,.,.
COc1ccc(C(=O)Nc2nc3ccccc3s2)c(OC)c1,-,-,-,50,-,-
C=CS(=O)(=O)c1c2cc(OC)ccc2nc2ccc(OC)cc12,48,-,.,-,.,78
SMILES,CXCR6 inh,Beta2AR agonist,APJ ag,EBI2 block,APJ antagonist,CCR6 antag
COc1ccc(C)cc1NS(=O)(=O)c1ccccc1,-,-,.,-,.,-
CCOc1ccc(NC(=O)CSc2nc3ccsc3c(=O)n2Cc2ccc(C(=O)O)cc2)cc1,-,.,.,-,.,.
O=C(Cn1ncc2c1-c1ccccc1OC2)N(Cc1ccco1)C1CCCCC1,-,-,-,-,-,-
Cc1cc(-c2nc3ncccc3o2)ccc1NC(=S)NC(=O)C(C)C,-,62,-,-,-,-
O=C(c1ccccc1)c1cc(Cl)ccc1N1C(=O)C=CC1=O,61,43,.,-,.,106
O=C1NC(=S)S/C1=C/c1ccc(N2CCOCC2)o1,-,-,-,-,-,62
CC1C(=O)N(Cc2cn(CCC3OCCCO3)nn2)CCS(=O)(=O)N1Cc1ccc(-c2ccc(Cl)c(Cl)c2)cc1 (centres undefined),-,.,.,-,.,.
